{
  "source": "paper PMC2715132",
  "about": "(The Journal of Experimental Medicine, 2009)",
  "key": {"T. gondii RH M190D4": {"system": "T. gondii RH M190D4", "experiment": "T. gondii growth in HFF monolayer, [3H]uracil incorporation", "format": "cell-based, Toxoplasma gondii", "how_it_was_run": "(§1)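 Confluent human fibroblasts infected with tachyzoites with or without test compound. After 72 h, washed and pulsed with [3H]uracil for 4 h, then washed and solubilized. Acid-precipitable radioactivity counted by liquid scintillation. EC50 by nonlinear regression.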"}, "T. gondii RH WT [1]": {"system": "T. gondii RH WT", "experiment": "Immunofluorescence of intracellular T. gondii", "format": "cell-based, Toxoplasma gondii", "details": "IFA, 24 h, 40 nM FR235222, 1 µM pyrimethamine", "how_it_was_run": "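Confluent HFF monolayers infected with RH tachyzoites with 40 nM test compound, 0.1% DMSO or 1 µM pyrimethamine for 24 h. Fixed/permeabilized 20 min (3% formaldehyde, 0.2% Triton X-100) and blocked with 5% FBS/5% goat serum. Stained with anti-AcH4 antiserum and anti-IMC1 monoclonal (1:1,000), Alexa 568/488 secondaries, and Hoechst 33258 for DNA.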"}, "T. gondii Prugniaud": {"system": "T. gondii Prugniaud", "experiment": "T. gondii growth in HFF monolayer, [3H]uracil incorporation", "format": "cell-based", "details": "Toxoplasma gondii, read-out: EC50 (nM ± SD)", "how_it_was_run": "as §1"}, "[2]": {"system": "T. gondii type II Prugniaud strain", "experiment": "Bradyzoite differentiation, SRS9/P36 expression by IFA", "format": "cell-based, Toxoplasma gondii"}, "T. gondii RH WT [3]": {"system": "T. gondii RH WT", "experiment": "T. gondii growth in HFF monolayer, [3H]uracil incorporation", "format": "cell-based", "details": "Toxoplasma gondii", "how_it_was_run": "as §1"}, "[4]": {"system": "histone H4 acetylation in T. gondii RH WT", "experiment": "Immunoblot of histone acetylation in extracellular tachyzoites", "format": "cell-based, Toxoplasma gondii"}, "P. falciparum": {"system": "P. falciparum", "experiment": "Antimalarial activity in vitro, P. falciparum intraerythrocytic growth", "format": "cell-based, Plasmodium falciparum", "details": "3D7 chloroquine sensitive, Dd2 chloroquine resistant, Fig. 1 C, n = 4", "how_it_was_run": "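Drug exposure: 48 h for asynchronous 3D7 and Dd2 cultures, 20 h for plasmion-enriched 3D7 schizonts. Growth was read by […] incorporation, and EC50 was derived by nonlinear regression.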"}, "N. caninum": {"system": "N. caninum", "experiment": "N. caninum growth in HFF monolayer", "format": "cell-based, Neospora caninum", "details": "read-out: EC50 (nM ± SD), mean ± SD"}, "[5]": {"system": "histone H4 acetylation in T. gondii TgHDAC3^T99A resistant line", "experiment": "Immunoblot of histone acetylation in extracellular tachyzoites", "format": "cell-based, Toxoplasma gondii", "details": "20 nM FR235222, immunoblot"}, "[6]": {"system": "histone H4 acetylation in T. gondii TgHDAC3^T99I resistant line", "experiment": "Immunoblot of histone acetylation in extracellular tachyzoites", "format": "cell-based, Toxoplasma gondii", "details": "20 nM FR235222, immunoblot"}, "[7]": {"system": "20.m00351 mRNA, T. gondii type II Prugniaud strain", "experiment": "Semiquantitative RT-PCR of 20.m00351 mRNA", "format": "cell-based, Toxoplasma gondii", "details": "40 nM FR235222 for 3 d, n = 3"}, "HFFs": {"system": "HFFs", "experiment": "Mammalian host cell proliferation", "format": "cell-based, human", "details": "in vitro, parasites versus HFF cells"}, "[8]": {"details": "read-out: EC50 (nM ± SD), T. gondii RH M190D4 (FR235222-resistant mutant, TgHDAC3 T99A) in HFF monolayer, [3H]uracil incorporation, mean ± SD"}, "[9]": {"details": "read-out: EC50, T. gondii intracellular growth"}},
  "note": "Read-outs that look alike come from different tables or passages of the source.",
  "data": [
    {"molecule": "CCC(=O)CCCCC[C@@H]1NC(=O)[C@H]2CCCCN2C(=O)[C@H]([C@@H](C)CC)NC(=O)[C@H](Cc2cn(OC)c3ccccc23)NC1=O", "note": "[Apicidin, apicidin]", "values": [
      {"measurement": "EC50", "setting": "T. gondii RH M190D4; [8]", "value": "67 ± 16", "unit": "nM"}
    ]},
    {"molecule": "CCc1nc(N)nc(N)c1-c1ccc(Cl)cc1", "note": "[Pyrimethamine, pyrimethamine]", "values": [
      {"measurement": "EC50", "setting": "T. gondii RH M190D4; Toxoplasma gondii, read-out: EC50 (nM ± SD)", "value": "300 ± 11", "unit": "nM"},
      {"measurement": "AcH4 signals in nuclei of treated parasites versus DMSO control", "setting": "T. gondii RH WT [1]", "value": "not observed"},
      {"measurement": "EC50", "setting": "T. gondii Prugniaud", "value": "195 ± 1", "unit": "nM"},
      {"measurement": "induction of SRS9/P36", "setting": "[2]; 1 µM pyrimethamine, 2–3 d, IFA with anti-P36", "value": "very weak induction"},
      {"measurement": "EC50", "setting": "T. gondii RH WT [3]; read-out: EC50 (nM ± SD), SD", "value": "285 ± 61", "unit": "nM"},
      {"measurement": "EC50", "setting": "T. gondii RH WT [3]; [9]", "value": 300, "unit": "nM"}
    ]},
    {"molecule": "O=C(CCCCCN1C(=O)c2cccc3cccc(c23)C1=O)NO", "note": "[Scriptaid]", "values": [
      {"measurement": "EC50", "setting": "T. gondii RH WT [3]; [9]", "value": 400, "unit": "nM"}
    ]},
    {"molecule": "FR235222", "values": [
      {"measurement": "EC50", "setting": "T. gondii RH M190D4; [8]", "value": "62 ± 5", "unit": "nM"},
      {"measurement": "increase of AcH4 signals", "setting": "[4]; WT, 20 nM FR235222, immunoblot", "value": "approximately eightfold"},
      {"measurement": "increase of AcH4 signals", "setting": "[4]; extracellular tachyzoites incubated with drug 4 h, immunoblot", "value": "approximately eightfold"},
      {"measurement": "acetylation of histones H2B (K12 and K15) and H3K9", "setting": "[4]; immunoblot, FR235222 treatment (Fig. S2)", "value": "not affected"},
      {"measurement": "AcH4 signals in nuclei of treated parasites versus DMSO control", "setting": "T. gondii RH WT [1]", "value": "higher"},
      {"measurement": "comparison of EC50s on clones 3D7 and Dd2", "setting": "P. falciparum", "value": "equivalent"},
      {"measurement": "EC50", "setting": "N. caninum", "value": "8 ± 2", "unit": "nM"},
      {"measurement": "parasitic vacuoles expressing SRS9/P36", "setting": "[2]; 40 nM FR235222, 2–3 d, IFA with anti-P36, n = 2", "value": "~80", "unit": "%"},
      {"measurement": "increase of AcH4 signals", "setting": "[5]", "value": "approximately threefold"},
      {"measurement": "change of AcH4 signals", "setting": "[6]", "value": "remained unchanged"},
      {"measurement": "20.m00351 mRNA levels", "setting": "[7]", "value": "accumulated"},
      {"measurement": "sensitivity of parasites relative to HFF cells", "setting": "HFFs", "value": "~10", "unit": "times"}
    ]}
  ]
}
